From PubChem
CHO parental Ca = ATP-evoked calcium signal inhibitors, parental CHO, primary screen, counter-screen for OX1R antagonist project, cell-based, fluorescence, Fluo-8 calcium dye; parental CHO-K1, ATP-induced calcium, Fluo-8 fluorescence; inhibition, % at 5.6 µM; 330,000 compounds, 0.63% hits;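 active = inhibition above that plate's mean sample inhibition plus 3 SD, cut at about 26% in these data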
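Assay system: untransfected parental CHO cell line. Also added: ATP agonist challenge. Dosing: one dose, 5.6 µM nominal. Measured by: Fluo-8 fluorescence. Read-out: % inhibition. Benchmarks: ATP wells versus no-ATP DMSO wells. Repeats: no replicates.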
OX1R antag-1 = OX1R (HCRTR1) antagonists, primary screen, fluorescence, CHO/OX1R cells, Fluo-8 calcium, orexin A. AID 434989, 2010. inhibition, % at 5 µM. Fluo-8 calcium fluorescence. Orexin/Hypocretin receptor type 1 (Homo sapiens), O43613. 330,000 compounds, 0.43% hits;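 active = inhibition above its plate's threshold, mean inhibition of all tested compounds on the plate plus 3 SD, cut at about 37% in these data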
Target sequence (O43613 whole entry, looked up): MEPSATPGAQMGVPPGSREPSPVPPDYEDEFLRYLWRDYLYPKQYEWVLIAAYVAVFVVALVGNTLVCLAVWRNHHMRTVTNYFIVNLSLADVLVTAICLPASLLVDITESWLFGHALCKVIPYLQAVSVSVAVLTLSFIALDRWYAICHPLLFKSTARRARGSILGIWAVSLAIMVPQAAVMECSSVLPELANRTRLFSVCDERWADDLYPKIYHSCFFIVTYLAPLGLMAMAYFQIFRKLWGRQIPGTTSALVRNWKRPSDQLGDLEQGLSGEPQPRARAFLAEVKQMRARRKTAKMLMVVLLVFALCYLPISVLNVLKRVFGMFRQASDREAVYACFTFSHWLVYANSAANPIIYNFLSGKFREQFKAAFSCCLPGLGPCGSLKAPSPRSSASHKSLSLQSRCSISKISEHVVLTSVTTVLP
OX1R antag-2 = antagonists of human orexin 1 receptor (OX1R). Orexin/Hypocretin receptor type 1 (Homo sapiens), O43613. OX1R-expressing cells, FRET antagonist read-out. inhibition, % at 6.6 µM. 330,000 compounds, 1.8% hits. AID 485270, 2010; in the data active = inhibition mostly above about 38%, no sharp cut-off; inactive = mostly below about 40%
TAAR1 antag = human TAAR1 antagonists, primary screen, Fluo-8 calcium fluorescence, CHO RD-HGA16 cells; 360,000 compounds, 1.5% hits; inhibition, % at 3 µM; AID 624466, 2012; antagonist; Trace amine-associated receptor 1 (Homo sapiens), Q96RJ0;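 active = inhibition above a per-plate cutoff, the mean inhibition of test compounds on that plate plus 3 SD, cut at about 49% in these data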
Target sequence (Q96RJ0 whole entry, looked up): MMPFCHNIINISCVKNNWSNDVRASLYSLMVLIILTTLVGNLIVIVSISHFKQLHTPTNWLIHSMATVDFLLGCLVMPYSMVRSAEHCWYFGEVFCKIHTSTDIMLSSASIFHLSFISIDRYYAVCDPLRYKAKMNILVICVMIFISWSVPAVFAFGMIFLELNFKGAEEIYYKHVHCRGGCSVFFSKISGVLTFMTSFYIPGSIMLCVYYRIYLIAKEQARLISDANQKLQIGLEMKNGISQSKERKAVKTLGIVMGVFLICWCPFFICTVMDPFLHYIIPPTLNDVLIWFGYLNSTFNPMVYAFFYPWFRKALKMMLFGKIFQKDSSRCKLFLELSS
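test system = CHO RD-HGA16 cells bearing hTAAR1 | replication = singlicate | controls = DMSO-only wells and EC80 β-PEA-stimulated wells | reagent = EC80 β-phenethylamine stimulus | read-out basis = percent inhibition of PEA-evoked calcium signal, max/basal emission ratio | schedule = seeding 17-24 h prior, 75-min 37 °C, 30-min RT dye loading | signal = kinetic Fluo-8 calcium fluorescence measurement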
GPR7 antagonist = GPR7 receptor antagonists, primary screen, cell-based, fluorescence, single concentration; GPR7-expressing cells, fluorescence antagonist assay; inhibition, % at 4.4 µM; 290,000 compounds, 1.1% hits; Neuropeptides B/W receptor type 1 (Homo sapiens), P48145; in the data active = inhibition above about 16%, passing the limit was not always enough;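 also: cells stimulated with the agonist NPW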
TAAR1 ag = human TAAR1 agonists, primary screen, Fluo-8 calcium fluorescence, CHO RD-HGA16 cells | vehicle wells 0%, saturating PEA agonist 100% | AID 624467, 2012 | activation, % at 3 µM | 360,000 compounds, 0.99% hits | Trace amine-associated receptor 1 (Homo sapiens), Q96RJ0;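 active = activation above the mean activation of all test compounds in the run plus 3 SD, cut at about 38% in these data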
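Test system: RD-HGA16 (CHO) cells co-expressing Gα16 and hTAAR1; dosing: one-point dosing at 3 µM (nominal); timing: 17-24 h seeding, 75 min 37 °C dye, 30 min RT; signal: kinetic Fluo-8 calcium fluorescence; read-out basis: % activation relative to PEA EC100 response; controls: DMSO and PEA EC100; replicates: n 1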
nonsel antag count = nonselective antagonists in TAAR1 counter-screen cells, counter-screen for hTAAR1 antagonist project, cell-based, fluorescence, calcium. shares compounds with TAAR1 antag. counterscreen cell line, antagonist mode. inhibition, % at 3 µM. 2,400 compounds, 77% hits. AID 651780, 2012; in the data active = inhibition above about 22%;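 also: CHO-Ga16 host cells stimulated with ATP at an EC80 level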
TAAR1 ant conf = human TAAR1 antagonists, retest of hits, confirmation, cell-based, fluorescence; TAAR1-expressing cells, fluorescence antagonist read-out; inhibition, % at 3 µM; AID 651785, 2012; 2,400 compounds, 40% hits; shares compounds with TAAR1 antag; in the data active = inhibition above about 49%;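 also: CHO-Ga16 host cells challenged with agonist PEA near its EC80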
Ga16 ag counter = calcium activation in Ga16-expressing cells, counter-screen for TAAR1 antagonist project, cell-based, fluorescence; shares compounds with TAAR1 antag; agonist counterscreen; activation, % at 3 µM; 2,400 compounds, 18% hits; in the data active = activation above about 12%
TAAR1 ag count = TAAR1 activation by candidate antagonists – cell-based, fluorescence, counter-screen for TAAR1 antagonist project; 2,400 compounds, 2% hits; hTAAR1 cell line, agonist mode; shares compounds with TAAR1 antag; activation, % at 3 µM; in the data active = activation above about 37%;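 also: CHO cells stably expressing TAAR1 with calcium dye readout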
Numbers stand for hits; n = inactive; x = not tested or not shown. A selection: hits, their analogues and other compounds. The true share with any hit is near 4.6%.

SMILES | CHO parental Ca | OX1R antag-1 | OX1R antag-2 | TAAR1 antag | GPR7 antagonist | TAAR1 ag | nonsel antag count | TAAR1 ant conf | Ga16 ag counter | TAAR1 ag count
COc1ccc(C(=O)NC2CCCc3ccccc32)cc1S(=O)(=O)N1CCOCC1 (stereo not given) | n | n | n | n | n | n | x | x | x | x
CCCOC(=O)c1c(-c2ccc(OC)cc2)oc2ccc(-c3ccc(OC)nc3)cc12 | n | n | n | x | n | x | n | x | n | x
CCc1ccc(N/C(=N/c2nc(C)cc(C)n2)NC(C)=O)cc1 | n | n | n | n | n | n | x | x | x | x
CN(Cc1ccccc1)S(=O)(=O)c1ccc(Cl)c(C(=O)OCC(=O)NC2CCS(=O)(=O)C2)c1 (stereo not given) | n | n | n | n | x | n | x | x | x | x
CSc1ccc(CN(C)C(=O)C(Cc2ccccc2)NC(=O)c2ccccc2)cc1 (stereo not given) | n | n | 70 | 82 | n | n | 34 | 57 | n | n
COc1ccc(C(=O)/C=C/c2cn(CC(O)CN3CCOCC3)c3ccccc23)cc1 (stereo not given) | n | n | n | x | n | x | x | x | x | x
O=C(NC(CO)(CO)CO)[C@@H]1CCCN1S(=O)(=O)c1cccc2cccnc12 | n | n | n | n | x | n | x | x | x | x
CCC(=O)c1ccc(OCC(=O)OCC(=O)Nc2ccc(C)c(S(=O)(=O)N3CCCCC3)c2)cc1 | n | n | n | 67 | x | n | 56 | 57 | 17 | n
CC1(C(=O)NS(=O)(=O)c2cccc(OC(F)F)c2)CCN1C(=O)C/C=C/c1ccccc1 (stereo not given) | x | x | x | n | x | n | x | x | x | x
Cc1ccc(-c2csc(N3CCC[C@@H]3C(=O)NCCn3c(-c4ccncc4)nc4ccccc43)n2)cc1 | n | n | n | 62 | n | n | 26 | 49 | n | n
Cc1cc(OCC(=O)OCC(=O)Nc2cc(S(=O)(=O)N3CCOCC3)ccc2Cl)ccc1Cl | n | n | n | 64 | x | n | 36 | n | 14 | n
O=[N+]([O-])c1cc(C(F)(F)F)ccc1N1CCN(CCO)CC1 | n | n | n | n | n | n | x | x | x | x
Cc1ccc(-c2csc(N3CCN(CCCn4c(-c5ccncc5)nc5ccccc54)CC3)n2)cc1 | n | n | n | 55 | n | n | 25 | n | n | n
COc1cccc(N2CCN(c3ncnc4c3cnn4-c3ccc(C)cc3C)CC2)c1 | 42 | n | 43 | 96 | n | n | 48 | 65 | n | n
CCC(C)Nc1ncnc2c1cnn2Cc1ccc(Cl)cc1 (stereo not given) | n | n | n | 55 | n | n | n | n | 13 | n
Cc1nc(-c2ccc(F)cc2)c(CC(=O)N2CCN(S(=O)(=O)c3cccc(Cl)c3)CC2)s1 | n | n | n | 51 | x | n | 25 | n | n | n
CCOC(=O)C1CCCN(C(=O)c2cc(Nc3ccc(OC)cc3)nc3ccccc23)C1 (stereo not given) | n | n | n | 49 | n | n | 29 | n | n | n
Cc1ccc(-c2nc3ccccc3[nH]2)cc1NC(=S)NC(=O)c1ccccc1Br | n | n | 87 | 70 | n | n | 36 | n | n | n
COc1ccc2nc(-c3ccc(CN4CCC(c5nc6ccccc6[nH]5)CC4)cc3)c(-c3ccccc3)nc2c1 | x | x | x | 76 | x | n | 34 | n | n | n
Cc1ccc(S(=O)(=O)N2CCN(C(=O)CN3CCN(c4ccc(O)cc4)CC3)CC2)cc1 | x | x | x | n | x | n | x | x | x | x
Cc1ccc(C)c(S(=O)(=O)N2CCCC2CNC(=O)C(=O)NCCc2ccccc2)c1 (stereo not given) | n | n | 38 | 69 | x | n | 31 | n | n | n
CC1Cc2ccccc2N1C(=O)c1cc2c(=O)n3ccccc3nc2n1C (stereo not given) | n | n | n | 56.3 | n | n | 27.3 | 49.0 | 11.8 | n
CCCC(=O)N1CCCC1(C)C(=O)NCc1c(F)ccc(C)c1F (stereo not given) | x | x | x | n | x | n | x | x | x | x
O=C(Nc1cc(S(=O)(=O)N2CCCCC2)ccc1N1CCOCC1)c1ccc(F)cc1 | x | x | x | n | x | n | x | x | x | x
CCOC(=O)C1=C[C@@H](CC)N(S(=O)(=O)c2ccc(C)cc2)[C@H]1c1cccc(Cl)c1 | x | x | x | n | x | n | x | x | x | x
SMILES | CHO parental Ca | OX1R antag-1 | OX1R antag-2 | TAAR1 antag | GPR7 antagonist | TAAR1 ag | nonsel antag count | TAAR1 ant conf | Ga16 ag counter | TAAR1 ag count
O=C(NCc1ccc(F)cc1)c1ccc2c(c1)S(=O)(=O)c1ccccc1C2=O | n | n | n | 52 | x | n | 25 | n | n | n
Cc1ccc2nc(-c3ccccc3)cc(C(=O)N(C)CC(=O)Nc3ccccc3Br)c2c1 | n | n | n | 61 | x | n | 31 | 56 | n | n
COc1ccccc1CCn1cnc(-c2cccc(Br)c2)c1C(C)C | x | x | x | n | x | n | x | x | x | x
CCS(=O)(=O)N1Cc2ccccc2CC1C(=O)Nc1nnc(SCc2ccc(F)cc2)s1 (stereo not given) | n | n | n | 62 | n | n | 32 | n | n | n
Cc1ccc(S(=O)(=O)Nc2cccc(C(=O)N3CCN(c4ccccc4O)CC3)c2)cc1F | n | n | n | 61 | x | n | 24 | n | n | n
O=S(=O)(c1ccc(F)c(F)c1)N1CCN(c2ccccn2)CC1 | n | n | n | n | n | n | x | x | x | x
Cc1ccc(S(=O)(=O)N2CCC(C(=O)OCC(=O)N3C(C)CCCC3C)CC2)cc1C (stereo not given) | x | x | x | n | x | n | x | x | x | x
COc1ccc(S(=O)(=O)Cc2ccc(C(=O)N3CCN(c4ccc(Cl)cc4)CC3)o2)cc1 | 40.5 | n | n | 71.8 | n | n | 33.4 | n | n | n
CC(=O)C[C@H](O)CC(=O)[C@H]1OC(=O)CC/C=C\Cc2ccccc21 | n | n | n | n | x | n | x | x | x | x
